# Source: PubChem BioAssay (Sanford-Burnham Center for Chemical Genomics)
# Sampled rows, rich in hits. Any-hit rate of the full collection: about 1.9%.
# FAS-TE inh = FAS thioesterase (human) inhibition | P49327 | hit rate 0.67% among 360,000 | inhibition, % at 15 µM | recombinant FAS-TE, OMFH fluorogenic substrate, fluorescence endpoint | AID 602261;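 active means compounds whose normalised, plate-corrected inhibition of enzyme fluorescence in the single-dose primary screen is 50% or more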;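 further: 0% = DMSO with enzyme and 100% = substrate without enzyme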
# Scp1 inh = Scp-1 (human) phosphatase inhibition | Q9GZU7 | Recombinant Scp1, phosphopeptide, malachite green phosphate absorbance | inhibition, % at 20 µM | hit rate 0.88% among 340,000;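 active means inhibition above about 50% at 20 µM, limit read from the data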;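 further: plate controls were DMSO wells with enzyme for no effect and wells lacking enzyme for full effect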
# Target sequence (Q9GZU7 76-261 limits assumed): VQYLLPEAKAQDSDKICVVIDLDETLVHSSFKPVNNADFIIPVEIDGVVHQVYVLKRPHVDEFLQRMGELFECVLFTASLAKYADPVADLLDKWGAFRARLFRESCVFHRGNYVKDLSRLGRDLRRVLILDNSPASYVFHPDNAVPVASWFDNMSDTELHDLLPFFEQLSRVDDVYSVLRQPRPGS
#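 Test system – truncated SCP-1 phosphatase (76-261aa) · Reagent – Phosphorylated 17-residue peptide substrate · Incubation – 45 min room-temperature reaction, 5 min colour, 30 min stabiliser · Detection – colorimetric phosphate reagent with accelerator and stabiliser, absorbance at 630 nm · Measure – % inhibition at 20 µM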
# SUMO1 PPI mod = SUMO1-SIM interaction modulation. inhibition, % at 20 µM. hit rate 0.33% among 360,000. SUMO1 binding to a labelled peptide, TR-FRET, 1 h. P63165; in the data active means inhibition above about 37%
# Target sequence (P63165 whole entry, looked up): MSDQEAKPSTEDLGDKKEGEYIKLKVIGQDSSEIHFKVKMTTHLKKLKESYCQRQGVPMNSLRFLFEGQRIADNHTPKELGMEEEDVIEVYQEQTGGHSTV
# LMPTP block = LMPTP (human) inhibition. recombinant LMPTP-A, OMFP fluorogenic substrate, fluorescence intensity. inhibition, % at 20 µM. hit rate 0.22% among 360,000. AID 651560;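 active means compounds that cut the enzyme signal by at least half of the control window in the single-dose screen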;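 further: plate controls were DMSO wells with enzyme plus substrate for no effect and substrate without enzyme for full effect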
# Target sequence (P24666 whole entry, looked up): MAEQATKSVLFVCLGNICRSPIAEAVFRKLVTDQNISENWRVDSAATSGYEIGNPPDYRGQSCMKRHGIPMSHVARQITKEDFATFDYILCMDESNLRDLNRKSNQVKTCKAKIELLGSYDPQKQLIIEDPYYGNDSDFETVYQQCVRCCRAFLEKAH
#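 Test system: LMPTP-A phosphatase enzyme. Amount: LMPTP-A at 0.625 nM final in the reaction. Reagent: OMFP substrate, 400 µM final. Times: 50 min at room temperature. Signal: endpoint fluorescence intensity from OMFP dephosphorylation. Read-out basis: % inhibition. Benchmarks: no-enzyme and uninhibited controls.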
# STEP block = STEP (human) phosphatase inhibition; AID 588621; inhibition, % at 20 µM; recombinant STEP, OMFP fluorogenic substrate, fluorescence; P54829; hit rate 0.25% among 360,000;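 active means inhibition at 20 µM, scaled per plate between control wells, above about 37%, limit read from the data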;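 further: 0% = DMSO with enzyme and substrate and 100% = substrate only without enzyme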
#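 material = STEP tyrosine phosphatase | reagent = fluorogenic phosphatase substrate OMFP at 25 µM final | doses = single compound dose of 20 µM, 1% DMSO final | schedule = 20 min reaction, room temperature, in the dark | measured by = fluorescence, 480/540 nm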
# Scp-1 conf = confirmation of human Scp-1 phosphatase inhibitors | recombinant SCP-1 catalytic domain, phosphate release, malachite green absorbance | hit rate 61% among 2,500 | shares compounds with Scp1 inh | inhibition, % at 20 µM;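 further: plate controls were DMSO with enzyme for no effect and buffer wells lacking enzyme for full effect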
# Scp-1 MG ctr = counter-screen for Scp-1 inhibitors: colorimetric interference; apparent inhibition (interference), % at 20 µM; Colorimetric interference counterscreen, malachite green absorbance 630 nm; shares compounds with Scp1 inh; 2,500 tested, under 10 active;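 further: compounds added after enzyme reaction finished so only phosphate colour detection is probed; plate controls were DMSO wells with completed Scp-1 reaction for no effect and substrate wells lacking enzyme for full effect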
# Scp-1 Tm shift = binds human Scp-1, shifting its melting temperature; shares compounds with Scp1 inh; Recombinant SCP1, Sypro Orange thermal shift Tm; thermal shift relative to vanadate control, % at 40 µM; hit rate 25% among 1,500;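 active means substances whose mean melting-temperature shift, as a percentage of the reference inhibitor's shift, reaches about 5.3%, limit read from the data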;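 further: 0% = Tm of DMSO wells and 100% = Tm with sodium orthovanadate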
# Active calls of the source: *; x = no result given.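 How the source made its calls, unless noted: active means inhibition of at least 30% at 20 µM; inactive means the rest.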
SMILES,FAS-TE inh,Scp1 inh,SUMO1 PPI mod,LMPTP block,STEP block,Scp-1 conf,Scp-1 MG ctr,others
Cc1cccc(C(=O)N[C@H](C(=O)OCc2cc(=O)n3c(n2)sc2ccccc23)C(C)C)c1,14.2,72.5*,7.8,23.1,9.1,49.7*,-22.1,Scp-1 Tm shift=2.4
CCOc1cc(S(=O)(=O)Nc2cc(C)cc(C)c2)ccc1Cl,24.4,66.3*,0.7,3.0,1.7,-21.9,-16.1,
CC(=O)Nc1cc(=O)c2cccnc2[nH]1,-5.8,81.5*,31.4,64.2*,10.3,61.1*,-4.9,Scp-1 Tm shift=1.7
O=C(Nc1cccc(S(=O)(=O)NC2=NCCCCC2)c1)c1cc(-c2ccccc2)nc2ccccc12,36.6,0.5,-11.0,1.7,-1.7,x,x,
CCOC(=O)C1=C[C@@H](C(C)C)N(S(=O)(=O)c2ccc(C)cc2)[C@H]1c1ccc(C(F)(F)F)cc1,23.9,x,12.1,2.7,0.2,x,x,
Cc1ccc2cc(CCNC(=O)c3cccc([N+](=O)[O-])c3)c(=O)[nH]c2c1,10.6,-2.8,-19.3,0.2,0.5,x,x,
CCCCNC(=O)C(NC(=O)c1cccnc1)C(=O)c1ccccc1 (configuration not stated),-12.0,x,2.5,-1.5,5.4,x,x,
Cc1c(NC(=O)CN2C(=O)NC(C)(c3ccccc3)C2=O)c(=O)n(-c2ccccc2)n1C (configuration not stated),-14.3,0.7,-1.5,-0.1,1.6,-15.7,-18.9,
Cc1cnc(C(=O)OCc2nc3ccsc3c(=O)[nH]2)cn1,-2.3,65.5*,19.9,1.8,3.0,64.2*,-6.0,Scp-1 Tm shift=11.0*
CCOC(=O)c1c(NC(=O)C2C3C=CC(C3)C2(C)C(=O)O)sc2c1CCCC2 (configuration not stated),-7.9,53.0*,25.4,0.8,9.8,55.6*,-7.6,Scp-1 Tm shift=-19.1
CCCCN(C)C(=O)c1sc(=O)n(Cc2c(C)cccc2C)c1C,1.4,x,4.2,0.0,-1.0,x,x,
CC(=O)[C@@H]1[C@@H]2C(=O)N(c3ccccc3F)C(=O)[C@@H]2[C@H]2c3ccccc3C=NN12,-8.3,-5.1,-0.5,-2.1,2.1,x,x,
CO[C@@]1(NC(=O)Cc2cccs2)C(=O)N2C(C(=O)O)=C(COC(N)=O)CS[C@@H]21,-1.0,51.7*,8.5,-0.9,5.4,40.9*,-10.1,Scp-1 Tm shift=1.8
COC(=O)c1ccc(COc2ccc(C)cc2[N+](=O)[O-])o1,9.9,-11.2,-14.5,-0.5,3.7,x,x,
COc1ccccc1CNC(=O)c1c(N)n(CCCN2CCOCC2)c2nc3ccccc3nc12,20.3,-6.1,5.2,-2.0,5.2,x,x,
COc1cc(C#N)ccc1OCC(=O)Nc1cccc(S(=O)(=O)N(C)c2ccccc2)c1,19.3,x,2.3,-0.2,2.8,x,x,
COc1ccccc1NC(=O)CSc1sc2c(O)cc(=O)[nH]c2c1C#N,-2.9,77.3*,13.1,21.9,8.2,32.6*,-14.0,Scp-1 Tm shift=12.6*
CCN(c1cccc(C)c1)S(=O)(=O)c1ccc(-n2cccn2)cc1,17.4,-5.3,0.9,0.4,-1.5,x,x,
COC(=O)[C@]12CCCCC=C1N(CCc1ccc(OC)c(OC)c1)C(=O)[C@H](CC(=O)NCC1CCCCC1)C2,x,x,-1.4,-0.8,x,x,x,
O=C(N/N=C/c1cccn1-c1cccc(C(=O)O)c1)Nc1ccccc1,-5.6,64.2*,4.1,1.5,-0.6,49.7*,-14.2,Scp-1 Tm shift=7.0*
CC1(C)Cc2nc3sc4c(=O)n(CC(N)=O)cnc4c3cc2CO1,-4.3,-3.6,-2.1,-1.0,4.6,x,x,
O=C(OCc1cc(=O)n2ccsc2n1)c1ccccc1O,-6.4,53.0*,7.2,1.6,-3.5,8.5,-4.6,
Cc1c(C(=O)OC2CCCC2)[nH]c2c1C(=O)CC(c1ccco1)C2 (configuration not stated),5.7,33.6,19.2,37.4,-1.3,x,x,
